Measurements published in article PMC7717620 (Nucleosides, nucleotides & nucleic acids, 2019).
Entries after “also recorded” stand apart in the source; their conditions may differ.

Key:
various cell lines = settings: up to 100 μM; cited from earlier work
[1] = tested on: HCV genotype 1 b RNA replication; assay: subgenomic HCV replicon system, inhibition of HCV RNA replication in Huh-7 cells; format: cell-based, hepatitis C virus; settings: HCV genotype 1 b subgenomic replicon
Method in brief: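 HCV genotype 1b subgenomic replicon in Huh-7 cells. HCV RNA and cellular ribosomal RNA were extracted and amplified, so replication and cytotoxicity were read in the same cells.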

[2] = tested on: primary human hepatocytes; assay: intracellular metabolism in primary human hepatocytes; format: in vitro ADME; settings: 50 μM, 4 h
[3] = tested on: primary monkey hepatocytes; assay: intracellular metabolism in primary monkey hepatocytes; format: in vitro ADME; settings: 50 μM, 4 h
[4] = single dose escalation and seven day repeat dosing in rats; settings: rat, in vivo
[5] = tested on: primary mouse hepatocytes; assay: intracellular metabolism in primary mouse hepatocytes; format: in vitro ADME; settings: 50 μM, 4 h
primary rat hepatocytes = assay: intracellular metabolism in primary rat hepatocytes; format: in vitro ADME; settings: 50 μM, 4 h
HepG2 cells [6] = assay: intracellular metabolism in HepG2 cells; format: in vitro ADME, human; settings: HepG2, 50 μM, 4 h
Huh-7 cells = assay: intracellular metabolism in Huh-7 cells; format: in vitro ADME, human; settings: Huh-7, 50 μM, 4 h
HepG2 cells [7] = settings: up to 50 μM; cited from earlier work
human cardiomyocytes [8] = assay: recording of human cardiomyocyte beating patterns; format: cell-based
[9] = single dose escalation and seven day repeat dosing in dogs; settings: dog, in vivo
human cardiomyocytes [10] = assay: cellular accumulation and metabolism in human cardiomyocytes; format: in vitro ADME; settings: 10 μM
primary dog hepatocytes = assay: intracellular metabolism in primary dog hepatocytes; format: in vitro ADME; settings: 50 μM, 4 h

CC(C)OC(=O)CCc1ccccc1OP(=O)(N[C@@H](C)C(=O)OC(C)C)OC[C@H]1O[C@@H](n2cnc3c(N)nc(N)nc32)[C@](C)(O)[C@@H]1O (stereo partly drawn) [DAPN-PD, Isopropyl 3-(2-(((((2R,3R,4R,5R)-5-(2,6-diamino-9H-purin-9-yl)-3,4-dihydroxy-4-methyltetrahydrofuran-2-yl)methoxy)(((S)-1-isopropoxy-1-oxopropan-2-yl)amino)phosphoryl)oxy)phenyl)propanoate]
in vitro cytotoxicity in various cell lines (various cell lines): no in vitro cytotoxicity | Replicon Huh-7 EC50 [1]: sub-micromolar | Intracellular concentration: Prodrugs [2]: 70 ± 6 pmol/10^6 cells | Intracellular concentration: Prodrugs [3]: 160 ± 4 pmol/10^6 cells | NOAEL at 7 day [4]: < 40 mg/kg/day | Intracellular concentration: 2’-C-Me-G [5]: BLOQ | Intracellular concentration: Prodrugs [5]: 13 ± 1 pmol/10^6 cells | Intracellular concentration: Prodrugs (primary rat hepatocytes): 0.90 ± 0.50 pmol/10^6 cells | Intracellular concentration: Prodrugs (HepG2 cells [6]): 390 ± 33 pmol/10^6 cells | Intracellular concentration: Prodrugs (Huh-7 cells): 170 ± 4 pmol/10^6 cells | mitochondrial toxicity or increase in lactic acid levels (HepG2 cells [7]): no mitochondrial toxicity or increase in lactic acid levels | Beating rate of human cardiomyocytes (human cardiomyocytes [8]; 2 μM, 2 h): 33.5 ± 0.7 beats/minute | Beating rate of human cardiomyocytes (human cardiomyocytes [8]; 2 μM, 4 h): 34.0 ± 0 beats/minute | Beating rate of human cardiomyocytes (human cardiomyocytes [8]; 2 μM, 8 h): 37.0 ± 0 beats/minute | Beating rate of human cardiomyocytes (human cardiomyocytes [8]; 2 μM, 12 h): 36.0 ± 0 beats/minute | Beating rate of human cardiomyocytes (human cardiomyocytes [8]; 2 μM, 24 h): 34.0 ± 1.4 beats/minute | Beating rate of human cardiomyocytes (human cardiomyocytes [8]; 2 μM, 48 h): 27.5 ± 0.7 beats/minute | change in beating rate or rhythm of cardiomyocytes (observation) (human cardiomyocytes [8]; 2 μM, up to 48 h): did not observe beating changes | Beating rate of human cardiomyocytes (human cardiomyocytes [8]; 10 μM, 2 h): 24.5 ± 0.7 beats/minute | Beating rate of human cardiomyocytes (human cardiomyocytes [8]; 10 μM, 4 h): 23.5 ± 0.7 beats/minute | Beating rate of human cardiomyocytes (human cardiomyocytes [8]; 10 μM, 8 h): 26.0 ± 1.4 beats/minute | Beating rate of human cardiomyocytes (human cardiomyocytes [8]; 10 μM, 12 h): 25.5 ± 0.7 beats/minute | Beating rate of human cardiomyocytes (human cardiomyocytes [8]; 10 μM, 24 h): 25.5 ± 0.7 beats/minute | Beating rate of human cardiomyocytes (human cardiomyocytes [8]; 10 μM, 48 h): 25.5 ± 0.7 beats/minute | change in beating rate or rhythm of cardiomyocytes (observation) (human cardiomyocytes [8]; 10 μM, up to 48 h): changes to both beat rate and rhythm were noted; also recorded: caused the beat rate to decrease | Beating rate of human cardiomyocytes (human cardiomyocytes [8]; 50 μM, 2 h): 21.5 ± 0.7 beats/minute | Beating rate of human cardiomyocytes (human cardiomyocytes [8]; 50 μM, 4 h): 21.0 ± 0 beats/minute | Beating rate of human cardiomyocytes (human cardiomyocytes [8]; 50 μM, 8 h): 22.0 ± 0 beats/minute | Beating rate of human cardiomyocytes (human cardiomyocytes [8]; 50 μM, 12 h): 21.0 ± 0 beats/minute | Beating rate of human cardiomyocytes (human cardiomyocytes [8]; 50 μM, 24 h): 19.0 ± 0 beats/minute | Beating rate of human cardiomyocytes (human cardiomyocytes [8]; 50 μM, 48 h): 17.0 ± 0 beats/minute | rhythm of cardiomyocytes (observation) (human cardiomyocytes [8]; 10 and 50 μM): altered and irregular | change in beating rate of cardiomyocytes (observation) (human cardiomyocytes [8]; 10 and 50 μM, up to 48 h): the beating rate dropped within 2 h then remained at a reduced rate out to 48 h | NOAEL at 7 day [9]: < 40 mg/kg/day | Intracellular concentration in human cardiomyocytes: Prodrugs (human cardiomyocytes [10]; 4 h): 70 ± 3 pmol/10^6 cells | Intracellular concentration in human cardiomyocytes: Prodrugs (human cardiomyocytes [10]; 8 h): 51 ± 1 pmol/10^6 cells | intact prodrug level, times lower than BMS-986094 (human cardiomyocytes [10]; human cardiomyocytes, 8 h): 16 times | Intracellular concentration: Prodrugs (primary dog hepatocytes): 6.3 ± 1.5 pmol/10^6 cells
